# Laboratory results reported in ChEMBL document CHEMBL3526013, “Cannabinoid type 1 receptor antagonists modulate transport activity of multidrug resistance-associated proteins MRP1, MRP2, MRP3, and MRP4” (Drug Metab Dispos, 2011).
# Assays:
# [1] = biological target: T1, ATP-binding cassette sub-family C member 4 (Homo sapiens, UniProt O15439); assay: Inhibition of MRP4-mediated E2-17betaG transport in human MRP4 expressing HEK293 cells at 12 uM during 5 mins; type: ADME, cell-based; settings: hek293, 5 min, 12 µM
# T1 sequence (O15439 whole entry): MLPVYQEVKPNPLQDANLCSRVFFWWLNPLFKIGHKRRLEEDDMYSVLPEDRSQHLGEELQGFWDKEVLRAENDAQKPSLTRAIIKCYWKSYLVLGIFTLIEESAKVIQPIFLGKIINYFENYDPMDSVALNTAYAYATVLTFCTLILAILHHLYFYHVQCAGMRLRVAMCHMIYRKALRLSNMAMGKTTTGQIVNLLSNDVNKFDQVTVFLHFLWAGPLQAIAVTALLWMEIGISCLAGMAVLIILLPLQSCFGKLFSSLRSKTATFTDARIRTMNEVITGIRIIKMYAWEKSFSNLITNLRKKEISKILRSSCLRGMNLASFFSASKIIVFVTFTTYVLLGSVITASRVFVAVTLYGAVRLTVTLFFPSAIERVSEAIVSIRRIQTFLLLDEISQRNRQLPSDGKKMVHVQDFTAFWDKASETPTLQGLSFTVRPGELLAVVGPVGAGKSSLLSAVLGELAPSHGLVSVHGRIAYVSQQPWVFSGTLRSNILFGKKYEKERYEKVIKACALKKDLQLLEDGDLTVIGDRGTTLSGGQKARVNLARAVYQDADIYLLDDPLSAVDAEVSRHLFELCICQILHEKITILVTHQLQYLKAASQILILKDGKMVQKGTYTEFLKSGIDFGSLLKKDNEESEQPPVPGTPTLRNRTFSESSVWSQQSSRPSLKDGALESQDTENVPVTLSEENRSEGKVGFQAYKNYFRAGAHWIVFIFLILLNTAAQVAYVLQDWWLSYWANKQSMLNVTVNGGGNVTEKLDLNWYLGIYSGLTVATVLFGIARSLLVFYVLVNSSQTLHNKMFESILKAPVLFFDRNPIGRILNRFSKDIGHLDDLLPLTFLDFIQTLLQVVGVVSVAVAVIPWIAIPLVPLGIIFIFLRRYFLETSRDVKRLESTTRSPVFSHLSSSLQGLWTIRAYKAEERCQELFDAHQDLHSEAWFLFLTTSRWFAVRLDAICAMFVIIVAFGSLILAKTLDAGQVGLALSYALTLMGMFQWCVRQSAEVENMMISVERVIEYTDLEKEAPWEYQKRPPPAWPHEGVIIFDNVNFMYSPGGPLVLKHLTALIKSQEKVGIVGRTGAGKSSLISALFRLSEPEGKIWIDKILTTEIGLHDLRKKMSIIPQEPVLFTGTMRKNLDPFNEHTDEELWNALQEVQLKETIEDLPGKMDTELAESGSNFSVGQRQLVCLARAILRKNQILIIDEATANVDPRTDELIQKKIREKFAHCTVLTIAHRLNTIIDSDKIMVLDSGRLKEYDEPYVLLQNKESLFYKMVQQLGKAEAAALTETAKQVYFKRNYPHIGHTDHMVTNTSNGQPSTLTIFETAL
# How it was run: (§1)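 MRP4-expressing HEK293 inside-out vesicles (baculovirus transduction). 7.5 μg protein with 4 mM ATP, 10 mM MgCl2 in TS buffer and 0.12 μM [3H]E2-17βG, 5 min at 37°C. Filter-bound radioactivity counted; AMP control subtracted for ATP-dependent uptake. Nominal 10/100 μM antagonist, actual concentrations by LC-MS/MS. Percent of untreated, three independent experiments.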
# [2] = biological target: T2, ATP-binding cassette sub-family C member 2 (Homo sapiens, UniProt Q92887); assay: Induction of MRP2-mediated E2-17betaG transport in human MRP2 expressing HEK293 cells at 12 uM during 5 mins; type: ADME, cell-based; settings: hek293, 5 min
# How it was run: (§2)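 Inside-out membrane vesicles from HEK293 cells transduced with MRP2 baculovirus (sodium butyrate 5 mM added at 24 h, harvested day 3). 7.5 μg vesicles in TS buffer (pH 7.4) with 4 mM ATP, 10 mM MgCl2, 20 μM [3H]E2-17βG, 5 min at 37°C. Rapid filtration and scintillation counting; AMP values subtracted. Nominal 10 and 100 μM antagonist, actual levels measured by LC-MS/MS. Untreated set at 100%. Three independent experiments.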
# Rattus norvegicus = assay: Attenuation of CP55940-induced hypotension in iv dosed rat; type: functional
# How it was run: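 Male normotensive anaesthetized Wistar rats; antagonist given i.v. at several doses (n=2 per dose) 10 min before CP55,940 0.1 mg/kg i.v. Hypotension develops within 1 min; lowest blood pressure taken as the hypotensive effect. ED50 is the dose inhibiting the CP55,940 hypotensive effect by 50%, calculated from the linear part of the percentage dose-response curve.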
# [3] = biological target: T3, Multidrug resistance-associated protein 1 (Homo sapiens, UniProt P33527); assay: Inhibition of MRP1-mediated E2-17betaG transport in human MRP1 expressing HEK293 cells at 12 uM during 5 mins; type: ADME, cell-based; settings: hek293, 5 min, 12 µM
# How it was run: (§3)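 Inside-out membrane vesicles from MRP1-baculovirus-transduced HEK293 cells. 7.5 μg vesicles in TS buffer, 4 mM ATP, 10 mM MgCl2, 0.16 μM [3H]E2-17βG, 5 min at 37°C. Stopped on ice, then rapid filtration and scintillation counting. ATP minus AMP uptake taken as net. Nominal 10 or 100 μM antagonist, actual levels by LC-MS/MS. Expressed as % of untreated. Three independent experiments.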
# [4] = Retention time of the compound by LC-MS/MS method; type: physicochemical
# How it was run: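 Reaction mix without radiolabel, AMP condition, with 7.5 μg eYFP vesicles. Supernatant after 16,000–20,000g spin diluted in 50% acetonitrile/0.1% TFA. Gradient of 0.1% TFA water/acetonitrile, 50→90% B over 5 min. Electrospray triple quadrupole. Duplicates, at least three experiments.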
# [5] = Cmax in male human subjects; type: ADME, organism-based; settings: in vivo
# [6] = biological target: T2, ATP-binding cassette sub-family C member 2; assay: Induction of MRP2-mediated E2-17betaG transport in human MRP2 expressing HEK293 cells at 4 uM during 5 mins; type: ADME, cell-based; settings: hek293, 5 min; how it was run: as §2
# [7] = biological target: T1, ATP-binding cassette sub-family C member 4; assay: Noncompetitive inhibition of MRP4-mediated E2-17betaG transport in human MRP4 expressing HEK293 cells by Dixon plot; type: ADME, cell-based
# [8] = biological target: ATP-binding cassette sub-family C member 3 (Homo sapiens, UniProt O15438); assay: Inhibition of MRP3-mediated E2-17betaG transport in human MRP3 expressing HEK293 cells in presence of 15 uM E2-17betaG; type: ADME, cell-based
# How it was run: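 Vesicles from MRP3-transduced HEK293 cells. 7.5 μg in TS buffer with 4 mM ATP and 10 mM MgCl2, substrate [3H]E2-17βG at 15 μM, with antagonists at high concentrations. Incubated at 37°C, filtered and counted. ATP-dependent uptake calculated by AMP subtraction.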
# MRP4 (ABCC4) = biological target: T4, MRP4 (ABCC4) (Homo sapiens, UniProt O15439); assay: Inhibition of MRP4-mediated E2-17betaG transport in human MRP4 expressing HEK293 cells at 4 uM during 5 mins; type: ADME, cell-based; settings: probe E2-17betaG; how it was run: as §1
# T4 sequence (O15439 whole entry): T1 sequence (O15439 whole entry)
# [9] = biological target: T1, ATP-binding cassette sub-family C member 4; assay: Inhibition of MRP4-mediated E2-17betaG transport in human MRP4 expressing HEK293 cells in presence of 0.1 to 1 uM E2-17betaG
# [10] = biological target: T2, ATP-binding cassette sub-family C member 2; assay: Induction of MRP2-mediated E2-17betaG transport in human MRP2 expressing HEK293 cells at 7 uM during 5 mins; type: ADME, cell-based; settings: hek293, 5 min
# How it was run: (§4)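 Inside-out membrane vesicles from HEK293 cells transduced with MRP baculovirus (5 mM butyrate at 24 h, harvested day 3). Reaction: 7.5 µg vesicles in TS buffer pH 7.4 with 4 mM ATP, 10 mM MgCl2 and [3H]E2-17βG, 37°C for 5 min. E2-17βG was 0.16 µM (MRP1), 20 µM (MRP2) or 0.12 µM (MRP4). Uptake was read by rapid filtration and scintillation counting. ATP-dependent uptake was taken as ATP minus AMP values, with drug-free uptake set at 100%. Nominal 10 or 100 µM antagonist; actual concentration measured by LC-MS/MS. Three independent experiments.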
# [11] = biological target: T3, Multidrug resistance-associated protein 1; assay: Inhibition of MRP1-mediated E2-17betaG transport in human MRP1 expressing HEK293 cells at 7 uM during 5 mins; type: ADME, cell-based; settings: hek293, 5 min; how it was run: as §4
# [12] = biological target: T1, ATP-binding cassette sub-family C member 4; assay: Inhibition of MRP4-mediated E2-17betaG transport in human MRP4 expressing HEK293 cells at 7 uM during 5 mins; type: ADME, cell-based; settings: hek293, 5 min; how it was run: as §4
# [13] = biological target: T2, ATP-binding cassette sub-family C member 2; assay: Induction of MRP2-mediated E2-17betaG transport in human MRP2 expressing HEK293 cells at 0.7 to 1.3 uM during 5 mins; type: ADME, cell-based; settings: hek293, 5 min; how it was run: as §2
# [14] = biological target: T1, ATP-binding cassette sub-family C member 4; assay: Inhibition of MRP4-mediated E2-17betaG transport in human MRP4 expressing HEK293 cells at 1 to 3 uM during 5 mins; type: ADME, cell-based; settings: hek293, 5 min; how it was run: as §1
# [15] = biological target: T2, ATP-binding cassette sub-family C member 2; assay: Induction of MRP2-mediated E2-17betaG transport in human MRP2 expressing HEK293 cells at 1 to 3 uM during 5 mins; type: ADME, cell-based; settings: hek293, 5 min; how it was run: as §2
# [16] = biological target: T3, Multidrug resistance-associated protein 1; assay: Inhibition of MRP1-mediated E2-17betaG transport in human MRP1 expressing HEK293 cells at 1 to 3 uM during 5 mins; type: ADME, cell-based; settings: hek293, 5 min; how it was run: as §3
# T2 sequence (Q92887 whole entry): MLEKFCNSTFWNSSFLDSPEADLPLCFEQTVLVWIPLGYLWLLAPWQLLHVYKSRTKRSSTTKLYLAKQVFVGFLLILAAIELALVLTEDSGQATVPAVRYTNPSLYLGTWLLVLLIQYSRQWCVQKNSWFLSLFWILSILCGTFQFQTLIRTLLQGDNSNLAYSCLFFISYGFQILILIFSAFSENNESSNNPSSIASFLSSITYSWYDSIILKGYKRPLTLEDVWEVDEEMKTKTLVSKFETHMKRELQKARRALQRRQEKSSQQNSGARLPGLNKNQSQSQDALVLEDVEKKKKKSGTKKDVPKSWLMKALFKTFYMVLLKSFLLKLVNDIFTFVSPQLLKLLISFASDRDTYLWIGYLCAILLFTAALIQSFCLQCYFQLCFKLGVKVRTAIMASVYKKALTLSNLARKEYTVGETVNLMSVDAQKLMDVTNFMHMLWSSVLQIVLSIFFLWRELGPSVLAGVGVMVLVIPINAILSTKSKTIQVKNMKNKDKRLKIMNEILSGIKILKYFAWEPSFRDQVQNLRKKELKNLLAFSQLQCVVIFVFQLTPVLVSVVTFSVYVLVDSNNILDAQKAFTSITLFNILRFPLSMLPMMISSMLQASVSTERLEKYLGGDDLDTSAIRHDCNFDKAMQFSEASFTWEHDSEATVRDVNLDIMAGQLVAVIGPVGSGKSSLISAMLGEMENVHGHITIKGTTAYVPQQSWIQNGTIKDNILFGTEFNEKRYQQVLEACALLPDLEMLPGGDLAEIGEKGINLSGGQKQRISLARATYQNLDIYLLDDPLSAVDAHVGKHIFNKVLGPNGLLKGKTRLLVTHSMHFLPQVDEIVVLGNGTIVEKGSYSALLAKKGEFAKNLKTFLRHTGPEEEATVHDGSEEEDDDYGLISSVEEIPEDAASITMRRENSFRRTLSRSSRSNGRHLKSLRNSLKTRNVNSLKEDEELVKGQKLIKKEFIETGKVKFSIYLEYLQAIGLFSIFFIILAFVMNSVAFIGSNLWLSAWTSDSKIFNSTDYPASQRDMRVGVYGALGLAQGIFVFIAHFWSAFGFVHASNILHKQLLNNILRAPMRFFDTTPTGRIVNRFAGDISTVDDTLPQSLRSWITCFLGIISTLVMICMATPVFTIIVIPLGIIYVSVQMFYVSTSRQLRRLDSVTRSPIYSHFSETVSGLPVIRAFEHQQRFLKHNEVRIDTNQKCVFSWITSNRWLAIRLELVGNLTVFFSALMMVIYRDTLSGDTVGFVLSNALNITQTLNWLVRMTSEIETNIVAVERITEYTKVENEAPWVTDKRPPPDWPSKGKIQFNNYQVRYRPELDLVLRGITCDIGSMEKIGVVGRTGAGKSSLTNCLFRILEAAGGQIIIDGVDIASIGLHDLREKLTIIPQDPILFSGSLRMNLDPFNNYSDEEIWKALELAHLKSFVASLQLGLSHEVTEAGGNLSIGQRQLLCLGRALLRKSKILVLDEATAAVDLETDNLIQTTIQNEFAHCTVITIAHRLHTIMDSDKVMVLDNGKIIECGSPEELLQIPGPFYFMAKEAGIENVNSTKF
# T3 sequence (P33527 whole entry): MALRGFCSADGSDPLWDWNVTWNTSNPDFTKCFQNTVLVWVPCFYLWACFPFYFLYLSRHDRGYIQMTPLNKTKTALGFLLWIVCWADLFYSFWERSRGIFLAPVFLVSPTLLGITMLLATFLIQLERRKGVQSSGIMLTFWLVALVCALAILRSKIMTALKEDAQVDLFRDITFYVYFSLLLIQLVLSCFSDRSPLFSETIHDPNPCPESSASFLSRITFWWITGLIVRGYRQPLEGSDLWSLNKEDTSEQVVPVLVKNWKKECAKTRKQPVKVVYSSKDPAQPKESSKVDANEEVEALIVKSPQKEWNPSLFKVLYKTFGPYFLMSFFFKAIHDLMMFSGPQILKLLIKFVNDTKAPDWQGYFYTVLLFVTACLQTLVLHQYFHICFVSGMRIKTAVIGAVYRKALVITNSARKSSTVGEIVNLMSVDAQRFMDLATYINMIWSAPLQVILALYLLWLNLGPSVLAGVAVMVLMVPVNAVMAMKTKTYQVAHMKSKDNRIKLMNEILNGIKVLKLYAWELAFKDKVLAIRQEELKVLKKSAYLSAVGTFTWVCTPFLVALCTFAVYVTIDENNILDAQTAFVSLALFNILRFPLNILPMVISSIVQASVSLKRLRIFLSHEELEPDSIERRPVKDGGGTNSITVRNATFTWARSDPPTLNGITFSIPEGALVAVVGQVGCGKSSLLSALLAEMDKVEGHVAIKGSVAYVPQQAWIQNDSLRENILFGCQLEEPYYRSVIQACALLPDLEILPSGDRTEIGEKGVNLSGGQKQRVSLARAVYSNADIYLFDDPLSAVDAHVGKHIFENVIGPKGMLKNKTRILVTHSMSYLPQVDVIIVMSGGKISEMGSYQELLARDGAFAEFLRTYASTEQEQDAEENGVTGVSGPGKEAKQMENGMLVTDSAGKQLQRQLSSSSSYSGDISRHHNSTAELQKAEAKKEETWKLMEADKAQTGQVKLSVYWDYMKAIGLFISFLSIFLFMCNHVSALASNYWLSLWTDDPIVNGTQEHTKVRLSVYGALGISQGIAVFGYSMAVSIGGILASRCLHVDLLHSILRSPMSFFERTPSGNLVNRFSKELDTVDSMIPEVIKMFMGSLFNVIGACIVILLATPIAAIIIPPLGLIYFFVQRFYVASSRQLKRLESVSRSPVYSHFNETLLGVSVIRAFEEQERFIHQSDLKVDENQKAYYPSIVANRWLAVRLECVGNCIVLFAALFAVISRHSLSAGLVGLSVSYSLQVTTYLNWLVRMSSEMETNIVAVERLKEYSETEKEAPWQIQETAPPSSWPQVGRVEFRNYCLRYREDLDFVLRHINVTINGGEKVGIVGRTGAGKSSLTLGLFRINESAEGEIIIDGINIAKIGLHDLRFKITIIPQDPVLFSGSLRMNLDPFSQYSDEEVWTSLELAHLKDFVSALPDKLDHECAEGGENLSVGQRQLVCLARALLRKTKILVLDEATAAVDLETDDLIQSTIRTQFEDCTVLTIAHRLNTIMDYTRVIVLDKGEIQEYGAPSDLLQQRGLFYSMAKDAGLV
# Sequence of ATP-binding cassette sub-family C member 3 (O15438 whole entry): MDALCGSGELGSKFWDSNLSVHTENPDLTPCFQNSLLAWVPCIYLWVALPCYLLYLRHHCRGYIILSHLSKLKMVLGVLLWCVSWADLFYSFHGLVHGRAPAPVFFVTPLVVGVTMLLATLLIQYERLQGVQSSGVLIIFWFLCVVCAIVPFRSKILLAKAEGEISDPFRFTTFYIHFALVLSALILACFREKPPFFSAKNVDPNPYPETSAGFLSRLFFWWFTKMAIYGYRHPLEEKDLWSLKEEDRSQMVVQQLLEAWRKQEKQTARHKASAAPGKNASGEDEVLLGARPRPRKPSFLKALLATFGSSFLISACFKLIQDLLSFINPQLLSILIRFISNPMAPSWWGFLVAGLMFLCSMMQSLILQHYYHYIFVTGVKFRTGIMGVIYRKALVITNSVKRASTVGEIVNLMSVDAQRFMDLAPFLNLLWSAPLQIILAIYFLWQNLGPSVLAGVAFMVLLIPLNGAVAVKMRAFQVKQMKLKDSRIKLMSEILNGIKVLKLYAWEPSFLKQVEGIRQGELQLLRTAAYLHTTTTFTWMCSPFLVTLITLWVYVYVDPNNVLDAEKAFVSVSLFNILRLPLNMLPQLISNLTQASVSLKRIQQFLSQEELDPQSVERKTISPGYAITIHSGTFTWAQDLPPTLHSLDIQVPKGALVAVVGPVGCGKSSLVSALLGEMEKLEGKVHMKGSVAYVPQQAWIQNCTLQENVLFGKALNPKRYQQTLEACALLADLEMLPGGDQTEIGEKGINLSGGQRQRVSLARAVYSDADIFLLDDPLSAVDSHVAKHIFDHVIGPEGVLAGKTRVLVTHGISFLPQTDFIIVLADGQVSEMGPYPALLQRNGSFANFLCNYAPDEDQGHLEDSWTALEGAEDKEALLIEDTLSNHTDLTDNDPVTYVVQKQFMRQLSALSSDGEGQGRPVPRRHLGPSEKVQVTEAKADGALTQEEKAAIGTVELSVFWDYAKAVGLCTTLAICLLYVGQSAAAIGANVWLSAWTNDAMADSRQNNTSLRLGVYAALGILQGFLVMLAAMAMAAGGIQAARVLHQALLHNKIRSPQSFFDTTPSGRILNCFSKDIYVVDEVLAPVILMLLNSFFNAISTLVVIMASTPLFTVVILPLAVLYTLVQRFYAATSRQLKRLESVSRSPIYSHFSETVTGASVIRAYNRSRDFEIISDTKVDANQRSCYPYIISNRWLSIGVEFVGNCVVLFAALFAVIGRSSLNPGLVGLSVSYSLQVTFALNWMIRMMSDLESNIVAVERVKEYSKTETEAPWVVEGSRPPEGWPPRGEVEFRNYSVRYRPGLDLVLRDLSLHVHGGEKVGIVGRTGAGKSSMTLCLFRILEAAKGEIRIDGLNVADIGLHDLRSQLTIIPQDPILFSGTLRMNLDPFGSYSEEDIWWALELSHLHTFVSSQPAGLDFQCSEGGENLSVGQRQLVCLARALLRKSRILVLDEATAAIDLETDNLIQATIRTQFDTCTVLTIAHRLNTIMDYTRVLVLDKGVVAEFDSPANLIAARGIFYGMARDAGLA
Structure (SMILES),ED50 (Rattus norvegicus),Retention_time [4],inhibition (INH) [8],inhibition (INH) [9],Activity [10],inhibition (INH) [11],inhibition (INH) [12],other results
CN=C(NS(=O)(=O)N1CCCC1)N1CC(c2ccccc2)C(c2ccc(Cl)cc2)=N1 (stereo not given),0.7 mg/kg,3.5 min,–,–,–,–,–,inhibition (INH) [1]: Active; Activity [2]: 543%; inhibition (INH) [3]: Active
Cc1c(C(=O)NN2CCCCC2)nn(-c2ccc(Cl)cc2Cl)c1-c1ccc(Cl)cc1 [RIMONABANT],–,3.2 min,Active,Active,–,–,–,"Cmax [5]: 400 nM; Activity [6]: 513%; Ki [7]: 4 µM; inhibition at 5 min, 4 µM (MRP4 (ABCC4)): -58%"
C/N=C(\NS(=O)(=O)N(C)C(C)C)N1CC(c2ccccc2)C(c2ccc(Cl)cc2)=N1 (stereo not given),–,4.2 min,–,–,543%,Active,Active,–
CN/C(=N\S(=O)(=O)N1CCCCCC1)N1CC(c2ccccc2)C(c2ccc(Cl)cc2)=N1 (stereo not given),0.1 mg/kg,4.8 min,Active,Active,–,–,–,"Activity [13]: 256%; inhibition (INH) [14]: Not Active; Activity [15]: 349%; inhibition (INH) ([7]; human, hek293): Active; inhibition (INH) [16]: Not Active"
CCN(CC)S(=O)(=O)NC(=NC)N1CC(c2ccccc2)C(c2ccc(Cl)cc2)=N1 (stereo not given),0.2 mg/kg,4.2 min,–,–,543%,Not Active,Active,–
